Peptide text beside a SMILES is read from it.
How the values were obtained:
[1] = target: Rhodesain (Trypanosoma brucei rhodesiense) (UniProt Q95PM0); test: Inhibition of Trypanosoma brucei rhodesiense rhodesain after 12 hrs by fluorescence spectroscopy-based on-bead assay; design: concentration or dose not given beside the values; conditions: concentration not given here
Procedure, shortened: (§1)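 Library members on resin (PEGA, theoretical loading 0.40 mmol/g; added as DMSO suspension, 0.64 mM final inhibitor) preincubated with enzyme 12 h, then Cbz-Phe-Arg-AMC 40 μM added; AMC release followed by fluorescence (ex 380/em 460 nm). Kinetics compared with inhibitor-free amino-PEGA resin.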

[2] = Inhibition of Plasmodium falciparum falcipain-2 after 12 hrs by fluorescence spectroscopy-based on-bead assay; design: concentration or dose not given beside the values; conditions: concentration not given here; procedure, shortened: as §1

Chain of Rhodesain (Trypanosoma brucei rhodesiense) (Q95PM0 1-450): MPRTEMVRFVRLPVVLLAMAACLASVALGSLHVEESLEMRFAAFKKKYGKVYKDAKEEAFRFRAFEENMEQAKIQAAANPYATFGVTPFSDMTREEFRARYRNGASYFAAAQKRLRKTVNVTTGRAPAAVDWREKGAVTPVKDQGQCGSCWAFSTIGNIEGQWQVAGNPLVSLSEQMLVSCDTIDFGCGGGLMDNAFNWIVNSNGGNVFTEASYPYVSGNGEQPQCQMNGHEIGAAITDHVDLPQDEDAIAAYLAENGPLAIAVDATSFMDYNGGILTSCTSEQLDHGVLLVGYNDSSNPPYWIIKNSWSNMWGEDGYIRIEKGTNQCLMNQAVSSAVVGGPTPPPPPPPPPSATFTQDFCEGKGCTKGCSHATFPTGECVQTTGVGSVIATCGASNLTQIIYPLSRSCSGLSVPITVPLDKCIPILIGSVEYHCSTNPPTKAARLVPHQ

Row | Structure (SMILES) | inhibition [1] [%] | inhibition [2] [%]
1 | CC(C)[C@H](NC(=O)[C@H](C)NC(=O)[C@H](Cc1ccccc1)NC(=O)[C@H](C)NC(=O)/C=C/C(=O)N[C@@H](C)C(=O)NCC(=O)N[C@@H](Cc1ccccc1)C(=O)O)C(N)=O (HELM PEPTIDE1{[C[C@H](NC(=O)/C=C/C(=O)[*:2])C(=O)NCC(=O)N[C@@H](Cc1ccccc1)C(=O)O].A.F.A.V.[am]}$$$$V2.0) | 18 | 51
2 | CC(C)C[C@H](NC(=O)[C@H](Cc1ccccc1)NC(=O)[C@H](C)NC(=O)/C=C/C(=O)N[C@@H](C)C(=O)NCC(=O)N[C@@H](Cc1ccccc1)C(=O)O)C(=O)N[C@H](C(N)=O)C(C)C (HELM PEPTIDE1{[C[C@H](NC(=O)/C=C/C(=O)[*:2])C(=O)NCC(=O)N[C@@H](Cc1ccccc1)C(=O)O].A.F.L.V.[am]}$$$$V2.0) | 66 | 57
3 | CC(C)[C@H](NC(=O)[C@@H](NC(=O)[C@H](Cc1ccccc1)NC(=O)[C@H](C)NC(=O)/C=C/C(=O)N[C@@H](C)C(=O)NCC(=O)N[C@@H](Cc1ccccc1)C(=O)O)C(C)C)C(N)=O (HELM PEPTIDE1{[C[C@H](NC(=O)/C=C/C(=O)[*:2])C(=O)NCC(=O)N[C@@H](Cc1ccccc1)C(=O)O].A.F.V.V.[am]}$$$$V2.0) | 55 | 35
4 | CC[C@H](C)[C@H](NC(=O)[C@H](C)NC(=O)/C=C/C(=O)N[C@@H](C)C(=O)NCC(=O)N[C@@H](Cc1ccccc1)C(=O)O)C(=O)N[C@@H](C)C(=O)N[C@H](C(N)=O)C(C)C (HELM PEPTIDE1{[C[C@H](NC(=O)/C=C/C(=O)[*:2])C(=O)NCC(=O)N[C@@H](Cc1ccccc1)C(=O)O].A.I.A.V.[am]}$$$$V2.0) | 9 | 37
5 | CC[C@H](C)[C@H](NC(=O)[C@H](C)NC(=O)/C=C/C(=O)N[C@@H](C)C(=O)NCC(=O)N[C@@H](Cc1ccccc1)C(=O)O)C(=O)N[C@@H](CC(C)C)C(=O)N[C@H](C(N)=O)C(C)C (HELM PEPTIDE1{[C[C@H](NC(=O)/C=C/C(=O)[*:2])C(=O)NCC(=O)N[C@@H](Cc1ccccc1)C(=O)O].A.I.L.V.[am]}$$$$V2.0) | 49 | 54
6 | CC[C@H](C)[C@H](NC(=O)[C@H](C)NC(=O)/C=C/C(=O)N[C@@H](C)C(=O)NCC(=O)N[C@@H](Cc1ccccc1)C(=O)O)C(=O)N[C@H](C(=O)N[C@H](C(N)=O)C(C)C)C(C)C (HELM PEPTIDE1{[C[C@H](NC(=O)/C=C/C(=O)[*:2])C(=O)NCC(=O)N[C@@H](Cc1ccccc1)C(=O)O].A.I.V.V.[am]}$$$$V2.0) | 34 | 30
7 | CC(C)C[C@H](NC(=O)[C@H](C)NC(=O)/C=C/C(=O)N[C@@H](C)C(=O)NCC(=O)N[C@@H](Cc1ccccc1)C(=O)O)C(=O)N[C@@H](C)C(=O)N[C@H](C(N)=O)C(C)C (HELM PEPTIDE1{[C[C@H](NC(=O)/C=C/C(=O)[*:2])C(=O)NCC(=O)N[C@@H](Cc1ccccc1)C(=O)O].A.L.A.V.[am]}$$$$V2.0) | 31 | 62
8 | CC(C)C[C@H](NC(=O)[C@H](C)NC(=O)/C=C/C(=O)N[C@@H](C)C(=O)NCC(=O)N[C@@H](Cc1ccccc1)C(=O)O)C(=O)N[C@H](C(=O)N[C@H](C(N)=O)C(C)C)C(C)C (HELM PEPTIDE1{[C[C@H](NC(=O)/C=C/C(=O)[*:2])C(=O)NCC(=O)N[C@@H](Cc1ccccc1)C(=O)O].A.L.V.V.[am]}$$$$V2.0) | 59 | 40
9 | CC(C)[C@H](NC(=O)[C@H](C)NC(=O)[C@@H](NC(=O)[C@H](C)NC(=O)/C=C/C(=O)N[C@@H](C)C(=O)NCC(=O)N[C@@H](Cc1ccccc1)C(=O)O)C1CCCCC1)C(N)=O (HELM PEPTIDE1{[C[C@H](NC(=O)/C=C/C(=O)[*:2])C(=O)NCC(=O)N[C@@H](Cc1ccccc1)C(=O)O].A.[O=C([C@@H](N[*:1])C1CCCCC1)[*:2]].A.V.[am]}$$$$V2.0) | 26 | 38
10 | CC(C)C[C@H](NC(=O)[C@@H](NC(=O)[C@H](C)NC(=O)/C=C/C(=O)N[C@@H](C)C(=O)NCC(=O)N[C@@H](Cc1ccccc1)C(=O)O)C1CCCCC1)C(=O)N[C@H](C(N)=O)C(C)C (HELM PEPTIDE1{[C[C@H](NC(=O)/C=C/C(=O)[*:2])C(=O)NCC(=O)N[C@@H](Cc1ccccc1)C(=O)O].A.[O=C([C@@H](N[*:1])C1CCCCC1)[*:2]].L.V.[am]}$$$$V2.0) | 59 | 43
11 | CC(C)[C@H](NC(=O)[C@@H](NC(=O)[C@@H](NC(=O)[C@H](C)NC(=O)/C=C/C(=O)N[C@@H](C)C(=O)NCC(=O)N[C@@H](Cc1ccccc1)C(=O)O)C1CCCCC1)C(C)C)C(N)=O (HELM PEPTIDE1{[C[C@H](NC(=O)/C=C/C(=O)[*:2])C(=O)NCC(=O)N[C@@H](Cc1ccccc1)C(=O)O].A.[O=C([C@@H](N[*:1])C1CCCCC1)[*:2]].V.V.[am]}$$$$V2.0) | 34 | 57
12 | CC(C)[C@H](NC(=O)[C@H](C)NC(=O)[C@@H](NC(=O)[C@H](C)NC(=O)/C=C/C(=O)N[C@@H](C)C(=O)NCC(=O)N[C@@H](Cc1ccccc1)C(=O)O)c1ccccc1)C(N)=O (HELM PEPTIDE1{[C[C@H](NC(=O)/C=C/C(=O)[*:2])C(=O)NCC(=O)N[C@@H](Cc1ccccc1)C(=O)O].A.[Phg].A.V.[am]}$$$$V2.0) | 25 | 57
13 | CC(C)C[C@H](NC(=O)[C@@H](NC(=O)[C@H](C)NC(=O)/C=C/C(=O)N[C@@H](C)C(=O)NCC(=O)N[C@@H](Cc1ccccc1)C(=O)O)c1ccccc1)C(=O)N[C@H](C(N)=O)C(C)C (HELM PEPTIDE1{[C[C@H](NC(=O)/C=C/C(=O)[*:2])C(=O)NCC(=O)N[C@@H](Cc1ccccc1)C(=O)O].A.[Phg].L.V.[am]}$$$$V2.0) | 72 | 55
14 | CC(C)[C@H](NC(=O)[C@@H](NC(=O)[C@@H](NC(=O)[C@H](C)NC(=O)/C=C/C(=O)N[C@@H](C)C(=O)NCC(=O)N[C@@H](Cc1ccccc1)C(=O)O)c1ccccc1)C(C)C)C(N)=O (HELM PEPTIDE1{[C[C@H](NC(=O)/C=C/C(=O)[*:2])C(=O)NCC(=O)N[C@@H](Cc1ccccc1)C(=O)O].A.[Phg].V.V.[am]}$$$$V2.0) | 50 | 38
15 | CC(C)[C@H](NC(=O)[C@H](C)NC(=O)[C@H](Cc1ccccc1)NC(=O)[C@H](Cc1ccccc1)NC(=O)/C=C/C(=O)N[C@@H](C)C(=O)NCC(=O)N[C@@H](Cc1ccccc1)C(=O)O)C(N)=O (HELM PEPTIDE1{[C[C@H](NC(=O)/C=C/C(=O)[*:2])C(=O)NCC(=O)N[C@@H](Cc1ccccc1)C(=O)O].F.F.A.V.[am]}$$$$V2.0) | 37 | 30
16 | CC(C)C[C@H](NC(=O)[C@H](Cc1ccccc1)NC(=O)[C@H](Cc1ccccc1)NC(=O)/C=C/C(=O)N[C@@H](C)C(=O)NCC(=O)N[C@@H](Cc1ccccc1)C(=O)O)C(=O)N[C@H](C(N)=O)C(C)C (HELM PEPTIDE1{[C[C@H](NC(=O)/C=C/C(=O)[*:2])C(=O)NCC(=O)N[C@@H](Cc1ccccc1)C(=O)O].F.F.L.V.[am]}$$$$V2.0) | 54 | 47
17 | CC(C)[C@H](NC(=O)[C@@H](NC(=O)[C@H](Cc1ccccc1)NC(=O)[C@H](Cc1ccccc1)NC(=O)/C=C/C(=O)N[C@@H](C)C(=O)NCC(=O)N[C@@H](Cc1ccccc1)C(=O)O)C(C)C)C(N)=O (HELM PEPTIDE1{[C[C@H](NC(=O)/C=C/C(=O)[*:2])C(=O)NCC(=O)N[C@@H](Cc1ccccc1)C(=O)O].F.F.V.V.[am]}$$$$V2.0) | 38 | 37
18 | CC[C@H](C)[C@H](NC(=O)[C@H](Cc1ccccc1)NC(=O)/C=C/C(=O)N[C@@H](C)C(=O)NCC(=O)N[C@@H](Cc1ccccc1)C(=O)O)C(=O)N[C@@H](C)C(=O)N[C@H](C(N)=O)C(C)C (HELM PEPTIDE1{[C[C@H](NC(=O)/C=C/C(=O)[*:2])C(=O)NCC(=O)N[C@@H](Cc1ccccc1)C(=O)O].F.I.A.V.[am]}$$$$V2.0) | 40 | 29
19 | CC[C@H](C)[C@H](NC(=O)[C@H](Cc1ccccc1)NC(=O)/C=C/C(=O)N[C@@H](C)C(=O)NCC(=O)N[C@@H](Cc1ccccc1)C(=O)O)C(=O)N[C@@H](CC(C)C)C(=O)N[C@H](C(N)=O)C(C)C (HELM PEPTIDE1{[C[C@H](NC(=O)/C=C/C(=O)[*:2])C(=O)NCC(=O)N[C@@H](Cc1ccccc1)C(=O)O].F.I.L.V.[am]}$$$$V2.0) | 61 | 51
20 | CC[C@H](C)[C@H](NC(=O)[C@H](Cc1ccccc1)NC(=O)/C=C/C(=O)N[C@@H](C)C(=O)NCC(=O)N[C@@H](Cc1ccccc1)C(=O)O)C(=O)N[C@H](C(=O)N[C@H](C(N)=O)C(C)C)C(C)C (HELM PEPTIDE1{[C[C@H](NC(=O)/C=C/C(=O)[*:2])C(=O)NCC(=O)N[C@@H](Cc1ccccc1)C(=O)O].F.I.V.V.[am]}$$$$V2.0) | 43 | 45
21 | CC(C)C[C@H](NC(=O)[C@H](Cc1ccccc1)NC(=O)/C=C/C(=O)N[C@@H](C)C(=O)NCC(=O)N[C@@H](Cc1ccccc1)C(=O)O)C(=O)N[C@@H](C)C(=O)N[C@H](C(N)=O)C(C)C (HELM PEPTIDE1{[C[C@H](NC(=O)/C=C/C(=O)[*:2])C(=O)NCC(=O)N[C@@H](Cc1ccccc1)C(=O)O].F.L.A.V.[am]}$$$$V2.0) | 49 | 45
22 | CC(C)C[C@H](NC(=O)[C@H](Cc1ccccc1)NC(=O)/C=C/C(=O)N[C@@H](C)C(=O)NCC(=O)N[C@@H](Cc1ccccc1)C(=O)O)C(=O)N[C@@H](CC(C)C)C(=O)N[C@H](C(N)=O)C(C)C (HELM PEPTIDE1{[C[C@H](NC(=O)/C=C/C(=O)[*:2])C(=O)NCC(=O)N[C@@H](Cc1ccccc1)C(=O)O].F.L.L.V.[am]}$$$$V2.0) | 69 | 62
23 | CC(C)C[C@H](NC(=O)[C@H](Cc1ccccc1)NC(=O)/C=C/C(=O)N[C@@H](C)C(=O)NCC(=O)N[C@@H](Cc1ccccc1)C(=O)O)C(=O)N[C@H](C(=O)N[C@H](C(N)=O)C(C)C)C(C)C (HELM PEPTIDE1{[C[C@H](NC(=O)/C=C/C(=O)[*:2])C(=O)NCC(=O)N[C@@H](Cc1ccccc1)C(=O)O].F.L.V.V.[am]}$$$$V2.0) | 45 | 36

From ChEMBL document CHEMBL1155459, “On-bead screening of a combinatorial fumaric acid derived peptide library yields antiplasmodial cysteine protease inhibitors with unusual peptide sequences” (J Med Chem, 2009)
